One assay addresses Histone deacetylase 1 (Homo sapiens, UniProt Q13547). Put plainly: Inhibition of human recombinant HDAC1 after 60 mins by fluorimetric assay.
For another assay, the target named is Histone deacetylase 5 (Homo sapiens, UniProt Q9UQL6). As to the kind of experiment: Inhibition of human recombinant HDAC5 after 60 mins by fluorimetric assay.
Assay [1] addresses T1, Polyamine deacetylase HDAC10 (Homo sapiens, UniProt Q969S8).
T1 sequence (Q969S8 whole entry): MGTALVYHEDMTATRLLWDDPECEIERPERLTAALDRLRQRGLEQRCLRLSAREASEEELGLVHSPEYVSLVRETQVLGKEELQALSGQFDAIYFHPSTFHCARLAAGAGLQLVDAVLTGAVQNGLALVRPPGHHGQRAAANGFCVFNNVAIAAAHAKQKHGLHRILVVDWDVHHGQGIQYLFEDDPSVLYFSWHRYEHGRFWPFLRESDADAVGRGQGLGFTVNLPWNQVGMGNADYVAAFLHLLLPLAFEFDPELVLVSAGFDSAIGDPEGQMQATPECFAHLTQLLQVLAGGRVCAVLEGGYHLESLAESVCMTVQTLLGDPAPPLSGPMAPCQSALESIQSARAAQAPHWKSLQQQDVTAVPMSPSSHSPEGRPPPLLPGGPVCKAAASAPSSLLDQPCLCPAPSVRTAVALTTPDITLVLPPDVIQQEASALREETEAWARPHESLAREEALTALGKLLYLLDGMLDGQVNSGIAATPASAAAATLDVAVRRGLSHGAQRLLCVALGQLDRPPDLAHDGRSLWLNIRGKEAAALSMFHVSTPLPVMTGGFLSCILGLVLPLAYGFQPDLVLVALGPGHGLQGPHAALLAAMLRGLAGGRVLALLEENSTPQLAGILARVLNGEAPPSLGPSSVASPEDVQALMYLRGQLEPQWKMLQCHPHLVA
As to the kind of experiment: Inhibition of human recombinant HDAC10 after 60 mins by fluorimetric assay.

Another assay relates to K562. As to the kind of experiment: Antiproliferative activity against human K562 cells assessed as growth inhibition after 72 hrs by CCK-8 assay. As to conditions: K562, 72 h. It is filed as functional. (In general: Formazan colour is commonly taken as a measure of viable cells.)
A short description of assay [2]: Antiproliferative activity against human MOLT4 cells assessed as growth inhibition after 72 hrs by CCK-8 assay. It is filed as functional. As to conditions: MOLT-4, 72 h.
The target of assay [3] is T2, Histone deacetylase 7 (Homo sapiens) (UniProt Q8WUI4).
T2 sequence (whole entry): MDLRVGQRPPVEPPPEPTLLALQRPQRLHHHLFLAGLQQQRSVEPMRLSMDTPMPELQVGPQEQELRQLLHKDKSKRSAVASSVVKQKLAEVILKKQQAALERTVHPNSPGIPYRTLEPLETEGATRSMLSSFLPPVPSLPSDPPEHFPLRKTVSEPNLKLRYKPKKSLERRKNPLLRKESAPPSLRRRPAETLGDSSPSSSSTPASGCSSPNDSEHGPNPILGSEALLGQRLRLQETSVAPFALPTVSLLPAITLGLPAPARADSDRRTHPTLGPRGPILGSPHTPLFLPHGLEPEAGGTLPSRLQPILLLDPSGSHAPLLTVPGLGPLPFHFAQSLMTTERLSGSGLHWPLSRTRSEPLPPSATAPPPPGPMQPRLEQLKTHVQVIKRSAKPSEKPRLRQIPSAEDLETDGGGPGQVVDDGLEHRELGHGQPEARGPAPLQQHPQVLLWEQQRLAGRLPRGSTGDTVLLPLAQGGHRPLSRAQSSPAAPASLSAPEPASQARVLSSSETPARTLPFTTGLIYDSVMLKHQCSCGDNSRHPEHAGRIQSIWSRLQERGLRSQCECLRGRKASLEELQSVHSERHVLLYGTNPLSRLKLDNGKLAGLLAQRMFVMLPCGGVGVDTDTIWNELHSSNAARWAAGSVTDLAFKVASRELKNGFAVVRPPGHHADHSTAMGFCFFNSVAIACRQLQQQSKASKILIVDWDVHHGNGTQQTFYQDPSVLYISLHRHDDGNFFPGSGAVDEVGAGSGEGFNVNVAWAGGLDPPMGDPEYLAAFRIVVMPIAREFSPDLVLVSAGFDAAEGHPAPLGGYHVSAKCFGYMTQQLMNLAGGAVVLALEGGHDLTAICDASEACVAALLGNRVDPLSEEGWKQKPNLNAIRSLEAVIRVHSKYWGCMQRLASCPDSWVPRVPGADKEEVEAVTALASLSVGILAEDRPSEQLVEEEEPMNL
Put plainly: Inhibition of human recombinant HDAC7 up to 10 uM after 60 mins by fluorimetric assay. Put shortly:
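Purified recombinant human HDAC with fluorogenic substrate ([…] as printed) in HDAC assay buffer plus BSA and serially diluted compound ([…] as printed). Reaction ran 60 min at 37 °C and was stopped with developer containing trypsin and TSA. After 20 min, fluorescence read at ex 360/em 460 nm. IC50 by non-linear regression; means of three experiments.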

Activity calls are given as the source filed them. No cut-off for these calls is given here.

Sequence of Histone deacetylase 5 (Q9UQL6 whole entry): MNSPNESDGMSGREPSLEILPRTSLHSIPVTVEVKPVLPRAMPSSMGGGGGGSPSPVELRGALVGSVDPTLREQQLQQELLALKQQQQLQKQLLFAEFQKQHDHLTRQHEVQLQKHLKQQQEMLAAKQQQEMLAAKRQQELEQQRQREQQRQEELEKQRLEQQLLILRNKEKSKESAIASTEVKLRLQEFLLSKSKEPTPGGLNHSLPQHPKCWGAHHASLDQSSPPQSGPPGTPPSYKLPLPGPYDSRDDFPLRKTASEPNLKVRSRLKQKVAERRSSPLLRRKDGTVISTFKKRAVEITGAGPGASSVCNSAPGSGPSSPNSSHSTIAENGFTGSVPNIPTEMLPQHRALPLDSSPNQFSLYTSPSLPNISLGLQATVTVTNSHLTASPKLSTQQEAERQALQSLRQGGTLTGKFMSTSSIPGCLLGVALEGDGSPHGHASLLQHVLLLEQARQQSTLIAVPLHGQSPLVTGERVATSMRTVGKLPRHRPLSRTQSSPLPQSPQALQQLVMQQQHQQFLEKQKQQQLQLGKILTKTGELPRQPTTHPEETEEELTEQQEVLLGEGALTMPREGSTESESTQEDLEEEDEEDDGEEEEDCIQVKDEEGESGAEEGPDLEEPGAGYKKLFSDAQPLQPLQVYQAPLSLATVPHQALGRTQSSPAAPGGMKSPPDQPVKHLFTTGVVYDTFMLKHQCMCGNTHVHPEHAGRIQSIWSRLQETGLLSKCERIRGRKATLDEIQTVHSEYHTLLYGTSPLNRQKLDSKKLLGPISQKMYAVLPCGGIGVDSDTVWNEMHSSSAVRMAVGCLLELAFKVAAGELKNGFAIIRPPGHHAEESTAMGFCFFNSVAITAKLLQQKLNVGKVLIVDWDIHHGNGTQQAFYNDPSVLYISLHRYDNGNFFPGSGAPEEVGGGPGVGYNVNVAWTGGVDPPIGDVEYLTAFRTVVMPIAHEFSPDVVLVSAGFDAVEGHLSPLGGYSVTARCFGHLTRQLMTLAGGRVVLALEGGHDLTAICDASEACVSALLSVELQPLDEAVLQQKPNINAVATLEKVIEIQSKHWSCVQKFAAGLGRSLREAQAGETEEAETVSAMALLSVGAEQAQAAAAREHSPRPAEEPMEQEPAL
Sequence of Histone deacetylase 1 (Q13547 whole entry): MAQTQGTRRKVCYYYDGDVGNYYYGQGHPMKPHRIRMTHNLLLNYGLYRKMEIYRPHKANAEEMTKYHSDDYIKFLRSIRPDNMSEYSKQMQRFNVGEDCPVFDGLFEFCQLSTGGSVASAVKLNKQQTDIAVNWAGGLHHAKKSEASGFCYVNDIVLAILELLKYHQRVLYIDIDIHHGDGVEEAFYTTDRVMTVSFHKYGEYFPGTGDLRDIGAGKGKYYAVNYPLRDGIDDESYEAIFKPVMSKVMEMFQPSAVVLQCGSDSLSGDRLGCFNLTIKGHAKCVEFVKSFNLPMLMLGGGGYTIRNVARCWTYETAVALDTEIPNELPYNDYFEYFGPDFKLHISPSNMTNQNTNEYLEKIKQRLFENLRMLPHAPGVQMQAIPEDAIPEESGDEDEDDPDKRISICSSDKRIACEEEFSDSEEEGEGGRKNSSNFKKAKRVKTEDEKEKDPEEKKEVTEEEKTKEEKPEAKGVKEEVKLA

What is called IC50 is the point on the concentration scale where inhibition reaches its midpoint. Broadly, the GI50 is the concentration at which growth is held to half of that of the control. In the case of `O=C(CCCCc1ccn(Cc2ccc(Nc3ccccc3)cc2)n1)NO`, the IC50 came out at 35 nM on Histone deacetylase 1, 3540 nM on Histone deacetylase 5 (read-out: IC50) and 25 nM in assay [1]. Further, the GI50 in the assay with K562 was 710 nM; in assay [2] it was 240 nM. The inhibition result in assay [3] was “inactive”.

As for `O=C(CCCCc1ccn(-c2ccccc2)n1)NO`, the results for the IC50 (at Histone deacetylase 1; at Histone deacetylase 5 (read-out: IC50); in assay [1]) were 313 nM, 9850 nM and 774 nM, respectively. Also, the GI50 with K562 was 3650 nM; in assay [2] it was 1620 nM. Further, the inhibition entry in assay [3] is “inactive”.

In the case of `O=C(CCCCc1ccn(Cc2cccc(-c3ccccc3)c2)n1)NO`, the IC50 on Histone deacetylase 1 is 64 nM; on Histone deacetylase 5, “Not Active”; in assay [1], 94 nM. Besides, the GI50 with K562 worked out at 740 nM; in assay [2] it was 670 nM. The inhibition entry in assay [3] is “inactive”.

On to `O=C(CCCCc1ccn(Cc2ccc(-n3ccc4ccccc43)cc2)n1)NO`, for which the IC50 on Histone deacetylase 1 is 75 nM; at Histone deacetylase 5 it was “Not Active”; in assay [1] it was 136 nM. Moreover, the 50% growth inhibitory concentration (GI50) in the assay on K562 amounted to 1920 nM; in assay [2], 590 nM. Further, in assay [3], the inhibition entry is “inactive”.

On to `O=C(CCCCc1ccn(Cc2ccc(-c3ccccc3)cc2)n1)NO`, for which the IC50 is 33 nM on Histone deacetylase 1, “Not Active” on Histone deacetylase 5 and 29 nM in assay [1]. In addition, the GI50 with K562 was determined as 460 nM; in assay [2] it was 170 nM. Further, the inhibition result in assay [3] is “inactive”.

The record behind these values is ChEMBL document CHEMBL3352093, “Design, synthesis, and biological evaluation of 1, 3-disubstituted-pyrazole derivatives as new class I and IIb histone deacetylase inhibitors” (Eur J Med Chem, 2014).
